Assay results as given in ChEMBL document CHEMBL3244193, “Design of species- or isozyme-specific enzyme inhibitors. 3. Species and isozymic differences between mammalian and bacterial adenylate kinases in substituent tolerance in an enzyme-substrate complex” (J Med Chem, 1979).

What was measured:
Escherichia coli [1] = experiment: Activity of Escherichia coli adenylate kinase by Lineweaver-Burk plot analysis relative to ATP
In short: (§1)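 Substrate kinetics in a pyruvate kinase/lactate dehydrogenase-coupled assay: 0.1 M Tris-HCl pH 7.6, 2 mM MgSO4, 0.12 M KCl, 0.3 mM PEP, 0.38 mM NADH, 0.25 mM AMP. A340 change over 5 min at 23 °C. Derivatives screened first at ca. 0.8 mM. Five or more substrate levels; KM and Vmax (relative to ATP) taken from linear Lineweaver-Burk plots.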

Escherichia coli [2] = experiment: Activity of Escherichia coli adenylate kinase by Lineweaver-Burk plot analysis; in short: as §1
[3] = test system: CSc1nc2c(N)ncnc2n1[C@@H]1O[C@H](COP(=O)(O)OP(=O)(O)OP(=O)(O)O)[C@@H](O)[C@H]1O; experiment: (§2) Activity of Sprague-Dawley rat liver adenylate kinase 2 by Lineweaver-Burk plot analysis; in short: as §1
[4] = test system: CCCSc1nc2c(N)ncnc2n1[C@@H]1O[C@H](COP(=O)(O)OP(=O)(O)OP(=O)(O)O)[C@@H](O)[C@H]1O; experiment: as §2; in short: as §1
[5] = test system: Nc1ncnc2c1ncn2[C@@H]1O[C@H](COP(=O)(O)OP(=O)(O)OP(=O)(O)O)[C@@H](O)[C@H]1O; experiment: as §2; in short: as §1
[6] = test system: O=C(CI)NCCCCCNc1ncnc2c1ncn2[C@@H]1O[C@H](COP(=O)(O)OP(=O)(O)OP(=O)(O)O)[C@@H](O)[C@H]1O; experiment: as §2; in short: as §1
[7] = test system: CSc1nc2c(N)ncnc2n1[C@@H]1O[C@H](COP(=O)(O)OP(=O)(O)OP(=O)(O)O)[C@@H](O)[C@H]1O; experiment: (§3) Activity of Sprague-Dawley rat liver adenylate kinase 2 by Lineweaver-Burk plot analysis relative to ATP; in short: as §1
[8] = test system: CCCSc1nc2c(N)ncnc2n1[C@@H]1O[C@H](COP(=O)(O)OP(=O)(O)OP(=O)(O)O)[C@@H](O)[C@H]1O; experiment: as §3; in short: as §1
[9] = test system: Nc1ncnc2c1ncn2[C@@H]1O[C@H](COP(=O)(O)OP(=O)(O)OP(=O)(O)O)[C@@H](O)[C@H]1O; experiment: as §3; in short: as §1
[10] = test system: O=C(CI)NCCCCCNc1ncnc2c1ncn2[C@@H]1O[C@H](COP(=O)(O)OP(=O)(O)OP(=O)(O)O)[C@@H](O)[C@H]1O; experiment: as §3; in short: as §1

Nc1ncnc2c1ncn2[C@@H]1O[C@H](COP(=O)(O)OP(=O)(O)OP(=O)(O)O)[C@@H](O)[C@H]1O
Vmax (Escherichia coli [1]): 0.06%

O=C(CI)NCCCCNc1ncnc2c1ncn2[C@@H]1O[C@H](COP(=O)(O)OP(=O)(O)OP(=O)(O)O)[C@@H](O)[C@H]1O
Vmax (Escherichia coli [2]): 0.12% | Km (Escherichia coli [1]): 2500 µM

Adenylate kinase 2, mitochondrial (Rattus norvegicus) (from UniProt P29410)
Km [3]: 180 µM | Km [4]: 60 µM | Km [5]: 90 µM | Km [6]: 1000 µM | Vmax [7]: 5% | Vmax [8]: 15.7% | Vmax [9]: 100% | Vmax [10]: 21%
